Measured values: ChEMBL document CHEMBL1142610, “Phenanthroquinolizidine alkaloids from the roots of Boehmeria pannosa potently inhibit hypoxia-inducible factor-1 in AGS human gastric cancer cells” (J Nat Prod, 2006)
Active and inactive are the calls of the source. The calls are words filed in the database; no cut-off is given here.

What was measured:
[1] = molecular target: T1, Hypoxia inducible factors; HIF-1-alpha, HIF-2-alpha (Homo sapiens, UniProt Q16665+Q99814); test: Inhibition of hypoxia-induced HIF1 activation in human AGS cells at 100 nM after 16 hrs by pGL3-HRE-luciferase reporter gene assay; format: cell-based
In short: (§1)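 AGS cells transiently cotransfected with pGL3-HRE-Luc (six HRE copies from human VEGF gene) plus pRL-CMV, plated 4 × 10^4 cells/well, grown 48 h. Then treated with graded concentrations and held 16 h in hypoxia (1% O2, 94% N2, 5% CO2). Dual-luciferase read-out, firefly normalized to renilla. 17-DMAG positive control. At least three independent experiments.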

[2] = molecular target: Aryl hydrocarbon receptor nuclear translocator (Homo sapiens) (UniProt P27540); test: Inhibition of hypoxia-induced HIF1beta protein accumulation in human AGS cells after 12 hrs by Western blot; format: cell-based
In short: (§2)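 AGS cells plated at 1.5 × 10^5 cells/cm2 and left overnight at 37 °C. Pretreated 1 h with graded concentrations, then 12 h hypoxia (1% O2, 94% N2, 5% CO2, 37 °C). Total lysates (50 µg) run on 6% SDS-PAGE. Blotted with monoclonal anti-HIF-1α or anti-HIF-1β, ECL detection. TOPO I served as loading control. At least three experiments.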

[3] = molecular target: T1, Hypoxia inducible factors; HIF-1-alpha, HIF-2-alpha; test: Inhibition of hypoxia-induced HIF1 activation in human AGS cells after 16 hrs by pGL3-HRE-luciferase reporter gene assay; format: cell-based; in short: as §1
AGS = test: Inhibition of hypoxia-induced VEGF expression in human AGS cells after 16 hrs by RT-PCR analysis; format: functional, cell-based
In short: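 AGS cells at 1.5 × 10^5 cells/cm2 pretreated 1 h with graded concentrations, then 16 h hypoxia (1% O2). Total RNA isolated and VEGF transcript detected by RT-PCR: 25 cycles (94 °C 30 s, 58 °C 30 s, 72 °C 1 min). Products run on 2% agarose with ethidium bromide staining. At least three experiments.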

[4] = molecular target: Hypoxia-inducible factor 1-alpha (Homo sapiens) (UniProt Q16665); test: Inhibition of hypoxia-induced HIF1alpha protein accumulation in human AGS cells after 12 hrs by Western blot; format: cell-based; in short: as §2
[5] = molecular target: T1, Hypoxia inducible factors; HIF-1-alpha, HIF-2-alpha; test: Inhibition of hypoxia-induced HIF1 activation in human AGS cells at 300 nM after 16 hrs by pGL3-HRE-luciferase reporter gene assay; format: cell-based; in short: as §1
[6] = Inhibition of hypoxia-induced HIF1 activation; in short: as §1

Aryl hydrocarbon receptor nuclear translocator (Homo sapiens), sequence (P27540 whole entry): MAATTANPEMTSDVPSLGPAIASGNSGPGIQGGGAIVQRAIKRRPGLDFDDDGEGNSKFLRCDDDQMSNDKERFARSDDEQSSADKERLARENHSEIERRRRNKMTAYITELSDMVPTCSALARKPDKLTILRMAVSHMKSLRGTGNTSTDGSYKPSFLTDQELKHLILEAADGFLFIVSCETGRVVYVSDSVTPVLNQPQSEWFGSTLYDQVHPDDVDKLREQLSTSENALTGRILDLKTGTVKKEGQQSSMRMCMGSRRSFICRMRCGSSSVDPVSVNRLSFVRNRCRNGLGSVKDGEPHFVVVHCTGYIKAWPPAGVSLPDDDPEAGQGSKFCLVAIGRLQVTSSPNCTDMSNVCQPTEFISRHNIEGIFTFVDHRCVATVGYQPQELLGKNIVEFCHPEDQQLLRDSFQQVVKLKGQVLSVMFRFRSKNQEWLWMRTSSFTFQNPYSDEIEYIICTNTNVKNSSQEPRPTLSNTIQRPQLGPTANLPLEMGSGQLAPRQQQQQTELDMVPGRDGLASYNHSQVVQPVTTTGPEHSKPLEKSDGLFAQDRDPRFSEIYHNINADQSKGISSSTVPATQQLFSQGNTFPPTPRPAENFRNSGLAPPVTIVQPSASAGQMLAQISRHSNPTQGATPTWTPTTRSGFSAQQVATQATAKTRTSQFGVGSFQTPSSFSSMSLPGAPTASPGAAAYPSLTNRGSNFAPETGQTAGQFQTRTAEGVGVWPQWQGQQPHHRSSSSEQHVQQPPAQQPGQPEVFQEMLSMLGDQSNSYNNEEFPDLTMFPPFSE
Hypoxia-inducible factor 1-alpha (Homo sapiens), sequence (Q16665 whole entry, looked up): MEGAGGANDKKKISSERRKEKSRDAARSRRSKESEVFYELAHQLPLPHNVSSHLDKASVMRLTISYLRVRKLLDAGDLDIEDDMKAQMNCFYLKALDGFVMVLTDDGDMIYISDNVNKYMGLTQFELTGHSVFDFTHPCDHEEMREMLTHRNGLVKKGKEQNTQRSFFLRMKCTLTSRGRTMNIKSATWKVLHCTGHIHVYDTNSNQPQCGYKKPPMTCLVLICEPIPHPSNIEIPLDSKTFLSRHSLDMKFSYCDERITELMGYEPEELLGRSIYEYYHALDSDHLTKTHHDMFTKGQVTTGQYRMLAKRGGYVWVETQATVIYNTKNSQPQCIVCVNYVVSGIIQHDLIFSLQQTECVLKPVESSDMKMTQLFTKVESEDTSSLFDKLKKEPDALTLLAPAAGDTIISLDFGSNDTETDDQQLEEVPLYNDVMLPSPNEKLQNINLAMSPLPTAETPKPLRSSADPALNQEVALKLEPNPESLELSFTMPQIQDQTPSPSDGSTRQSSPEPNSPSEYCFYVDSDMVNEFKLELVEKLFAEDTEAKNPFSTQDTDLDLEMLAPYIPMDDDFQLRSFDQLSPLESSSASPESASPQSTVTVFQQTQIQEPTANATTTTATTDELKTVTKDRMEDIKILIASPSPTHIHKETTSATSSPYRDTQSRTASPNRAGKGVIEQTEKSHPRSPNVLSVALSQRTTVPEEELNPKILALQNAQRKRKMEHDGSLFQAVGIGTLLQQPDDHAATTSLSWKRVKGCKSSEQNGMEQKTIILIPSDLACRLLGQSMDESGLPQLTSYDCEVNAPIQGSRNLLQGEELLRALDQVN

| Activity [5] | IC50 [6] [nM] | Compound | Activity [1] | Activity [2] | IC50 [3] [nM] | Activity (AGS) | Activity [4] |
| --- | --- | --- | --- | --- | --- | --- | --- |
|  |  | COc1ccc2c3c(c4cc(OC)c(OC)cc4c2c1)C[C@H]1CCCCN1C3 [CRYPTOPLEURINE] | Active | inactive | 8.7 | Dose-dependent effect | Dose-dependent effect |
| Active |  | COc1ccc2c3c(c4cc(OC)c(OC)cc4c2c1)[C@@H](O)[C@H]1CCCCN1C3 |  | inactive | 48.1 |  | Dose-dependent effect |
|  | 3 | COc1ccc([C@@H](O)[C@@H](C)Oc2ccc([C@H]3O[C@H](c4ccc(O[C@H](C)[C@H](O)c5ccc6c(c5)OCO6)c(OC)c4)[C@H](C)[C@H]3C)cc2OC)cc1OC [MANASSANTIN B] |  |  |  |  |  |
